In ChEMBL document CHEMBL1671676, “In vitro activity of nemonoxacin, a novel nonfluorinated quinolone, against 2,440 clinical isolates” (2009):
In brackets after ≈: the same amount, converted by molar mass.

Legend:
Type in all cases: functional
Staphylococcus aureus [1] = test: Antibacterial activity against methicillin-resistant Staphylococcus aureus assessed as percent cumulative susceptible isolates at minimum inhibitory concentration of 8 ug/ml by CLSI broth microdilution method; set-up: scale not given: the % may be the effect or the level left
Streptococcus pneumoniae [2] = test: Antibacterial activity against Streptococcus pneumoniae assessed as percent cumulative susceptible isolates at minimum inhibitory concentration of 32 ug/ml by CLSI broth microdilution method; set-up: scale not given: the % may be the effect or the level left
Method in brief: (§1)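 Clinical isolates tested by CLSI broth microdilution using 96-well panels of doubling drug dilutions in cation-adjusted Mueller-Hinton broth with 5% lysed horse blood. MIC was read from these panels. Panel quality control used CLSI ATCC strains, including S. pneumoniae 49619, S. aureus 29213, E. faecalis 29212 and E. coli 25922. Cumulative percentages of isolates were tabulated at each MIC.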

Streptococcus pneumoniae [3] = test: Antibacterial activity against penicillin-resistant Streptococcus pneumoniae assessed as percent cumulative susceptible isolates at minimum inhibitory concentration of 1 ug/ml by CLSI broth microdilution method; set-up: scale not given: the % may be the effect or the level left
Streptococcus pneumoniae [4] = test: Antibacterial activity against Streptococcus pneumoniae assessed as percent cumulative susceptible isolates at minimum inhibitory concentration of 2 ug/ml by CLSI broth microdilution method; set-up: scale not given: the % may be the effect or the level left
Streptococcus pneumoniae [5] = test: Antibacterial activity against Streptococcus pneumoniae assessed as percent cumulative susceptible isolates at minimum inhibitory concentration of 8 ug/ml by CLSI broth microdilution method; set-up: scale not given: the % may be the effect or the level left
Escherichia coli [6] = test: Antibacterial activity against Escherichia coli assessed as percent cumulative susceptible isolates at minimum inhibitory concentration of 8 ug/ml by CLSI broth microdilution method; set-up: scale not given: the % may be the effect or the level left
Staphylococcus aureus [7] = test: Antibacterial activity against community-associated methicillin-resistant Staphylococcus aureus assessed as percent cumulative susceptible isolates at minimum inhibitory concentration of 8 ug/ml by CLSI broth microdilution method; set-up: scale not given: the % may be the effect or the level left; method in brief: as §1
Proteus mirabilis [8] = test: Antibacterial activity against Proteus mirabilis assessed as percent cumulative susceptible isolates at minimum inhibitory concentration of 0.06 ug/ml by CLSI broth microdilution method; set-up: scale not given: the % may be the effect or the level left
[9] = system: Staphylococcus epidermidis; test: Antibacterial activity against methicillin-resistant Staphylococcus epidermidis assessed as percent cumulative susceptible isolates at minimum inhibitory concentration of 4 ug/ml by CLSI broth microdilution method; set-up: scale not given: the % may be the effect or the level left
[10] = system: Stenotrophomonas maltophilia; test: Antibacterial activity against Stenotrophomonas maltophilia assessed as percent cumulative susceptible isolates at minimum inhibitory concentration of 0.5 ug/ml by CLSI broth microdilution method; set-up: scale not given: the % may be the effect or the level left
Staphylococcus aureus [11] = test: Antibacterial activity against methicillin-susceptible Staphylococcus aureus assessed as percent cumulative susceptible isolates at minimum inhibitory concentration of <=0.008 ug/ml by CLSI broth microdilution method; set-up: scale not given: the % may be the effect or the level left
Staphylococcus aureus [12] = test: Antibacterial activity against methicillin-resistant Staphylococcus aureus assessed as percent cumulative susceptible isolates at minimum inhibitory concentration of 4 ug/ml by CLSI broth microdilution method; set-up: scale not given: the % may be the effect or the level left
Klebsiella pneumoniae = test: Antibacterial activity against Klebsiella pneumoniae assessed as percent cumulative susceptible isolates at minimum inhibitory concentration of <=[…] by CLSI broth microdilution method; set-up: scale not given: the % may be the effect or the level left
Escherichia coli [13] = test: Antibacterial activity against Escherichia coli assessed as percent cumulative susceptible isolates at minimum inhibitory concentration of 2 ug/ml by CLSI broth microdilution method; set-up: scale not given: the % may be the effect or the level left
[14] = system: Staphylococcus epidermidis; test: Antibacterial activity against methicillin-resistant Staphylococcus epidermidis assessed as percent cumulative susceptible isolates at minimum inhibitory concentration of […] by CLSI broth microdilution method; set-up: scale not given: the % may be the effect or the level left
Staphylococcus aureus [15] = test: Antibacterial activity against hospital-associated methicillin-resistant Staphylococcus aureus by CLSI M7-A7 broth microdilution method; method in brief: as §1
Staphylococcus aureus [16] = test: Antibacterial activity against Levofloxacin-susceptible Staphylococcus aureus assessed as percent cumulative susceptible isolates at minimum inhibitory concentration of […] by CLSI broth microdilution method; set-up: scale not given: the % may be the effect or the level left
Staphylococcus aureus [17] = test: Antibacterial activity against non-levofloxacin susceptible Staphylococcus aureus assessed as percent cumulative susceptible isolates at minimum inhibitory concentration of 4 ug/ml by CLSI broth microdilution method; set-up: scale not given: the % may be the effect or the level left
Streptococcus pneumoniae [18] = test: Antibacterial activity against Streptococcus pneumoniae assessed as percent cumulative susceptible isolates at minimum inhibitory concentration of […] by CLSI broth microdilution method; set-up: scale not given: the % may be the effect or the level left
Streptococcus pneumoniae [19] = test: Antibacterial activity against Streptococcus pneumoniae by CLSI M7-A7 broth microdilution method
Method in brief: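 Broth microdilution per CLSI guidelines on clinical isolates, using panels of doubling drug dilutions in cation-adjusted Mueller-Hinton broth with 5% lysed horse blood. MIC read per CLSI, and cumulative percentage of isolates inhibited at each concentration tabulated.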

Enterococcus faecalis [20] = test: Antibacterial activity against Enterococcus faecalis assessed as percent cumulative susceptible isolates at minimum inhibitory concentration of 0.06 ug/ml by CLSI broth microdilution method; set-up: scale not given: the % may be the effect or the level left
Staphylococcus aureus [21] = test: Antibacterial activity against methicillin-resistant Staphylococcus aureus assessed as percent cumulative susceptible isolates at minimum inhibitory concentration of 0.03 ug/ml by CLSI broth microdilution method; set-up: scale not given: the % may be the effect or the level left; method in brief: as §1
Staphylococcus aureus [22] = test: Antibacterial activity against non-levofloxacin susceptible Staphylococcus aureus assessed as percent cumulative susceptible isolates at minimum inhibitory concentration of 32 ug/ml by CLSI broth microdilution method; set-up: scale not given: the % may be the effect or the level left
Staphylococcus aureus [23] = test: Antibacterial activity against hospital-associated methicillin-resistant Staphylococcus aureus assessed as percent cumulative susceptible isolates at minimum inhibitory concentration of […] by CLSI broth microdilution method; set-up: scale not given: the % may be the effect or the level left
Pseudomonas aeruginosa [24] = test: Antibacterial activity against Pseudomonas aeruginosa assessed as percent cumulative susceptible isolates at minimum inhibitory concentration of 256 ug/ml by CLSI broth microdilution method; set-up: scale not given: the % may be the effect or the level left
[25] = system: Stenotrophomonas maltophilia; test: Antibacterial activity against Stenotrophomonas maltophilia assessed as percent cumulative susceptible isolates at minimum inhibitory concentration of 32 ug/ml by CLSI broth microdilution method; set-up: scale not given: the % may be the effect or the level left
Enterococcus faecalis [26] = test: Antibacterial activity against Enterococcus faecalis assessed as percent cumulative susceptible isolates at minimum inhibitory concentration of 0.03 ug/ml by CLSI broth microdilution method; set-up: scale not given: the % may be the effect or the level left
Proteus mirabilis [27] = test: Antibacterial activity against Proteus mirabilis assessed as percent cumulative susceptible isolates at minimum inhibitory concentration of >=[…] by CLSI broth microdilution method; set-up: scale not given: the % may be the effect or the level left
Staphylococcus aureus [28] = test: Antibacterial activity against hospital-associated methicillin-resistant Staphylococcus aureus assessed as percent cumulative susceptible isolates at minimum inhibitory concentration of 1 ug/ml by CLSI broth microdilution method; set-up: scale not given: the % may be the effect or the level left; method in brief: as §1
Pseudomonas aeruginosa [29] = test: Antibacterial activity against Pseudomonas aeruginosa assessed as percent cumulative susceptible isolates at minimum inhibitory concentration of 64 ug/ml by CLSI broth microdilution method; set-up: scale not given: the % may be the effect or the level left
Streptococcus pneumoniae [30] = test: Antibacterial activity against Streptococcus pneumoniae assessed as percent cumulative susceptible isolates at minimum inhibitory concentration of <=0.008 ug/ml by CLSI broth microdilution method; set-up: scale not given: the % may be the effect or the level left
Pseudomonas aeruginosa [31] = test: Antibacterial activity against Pseudomonas aeruginosa assessed as percent cumulative susceptible isolates at minimum inhibitory concentration of 8 ug/ml by CLSI broth microdilution method; set-up: scale not given: the % may be the effect or the level left
Staphylococcus aureus [32] = test: Antibacterial activity against Levofloxacin-susceptible Staphylococcus aureus assessed as percent cumulative susceptible isolates at minimum inhibitory concentration of 0.06 ug/ml by CLSI broth microdilution method; set-up: scale not given: the % may be the effect or the level left
Enterococcus faecium = test: Antibacterial activity against Enterococcus faecium assessed as percent cumulative susceptible isolates at minimum inhibitory concentration of […] by CLSI broth microdilution method; set-up: scale not given: the % may be the effect or the level left
[33] = system: Stenotrophomonas maltophilia; test: Antibacterial activity against Stenotrophomonas maltophilia by CLSI M7-A7 broth microdilution method
[34] = system: Staphylococcus epidermidis; test: Antibacterial activity against methicillin-susceptible Staphylococcus epidermidis assessed as percent cumulative susceptible isolates at minimum inhibitory concentration of 0.5 ug/ml by CLSI broth microdilution method; set-up: scale not given: the % may be the effect or the level left

## C[C@H]1COc2c(N3CCN(C)CC3)c(F)cc3c(=O)c(C(=O)O)cn1c23.C[C@H]1COc2c(N3CCN(C)CC3)c(F)cc3c(=O)c(C(=O)O)cn1c23.O [LEVOFLOXACIN]
Staphylococcus aureus [1]
  Activity: 22.8%
Streptococcus pneumoniae [2]
  Activity: 100%
Streptococcus pneumoniae [3]
  Activity: 90.6%
Streptococcus pneumoniae [4]
  Activity: 99.4%
Streptococcus pneumoniae [5]
  Activity: 99.5%
Escherichia coli [6]
  Activity: 78.5%
Staphylococcus aureus [7]
  Activity: 96%
Proteus mirabilis [8]
  Activity: 33.3%
[9]
  Activity: 11.1%
[10]
  Activity: 7.7%

## COc1c(N2C[C@@H](C)C[C@H](N)C2)ccc2c(=O)c(C(=O)O)cn(C3CC3)c12 [NEMONOXACIN]
Staphylococcus aureus [11]
  Activity: 5.6%
Staphylococcus aureus [12]
  Activity: 65.4%
Klebsiella pneumoniae
  Activity: 0.5%
Escherichia coli [13]
  Activity: 75.5%
[14]
  Activity: 33.3%
Staphylococcus aureus [15]
  MIC: ≥ 4 mg/L
Staphylococcus aureus [16]
  Activity: 33.8%
Staphylococcus aureus [17]
  Activity: 67.3%
Streptococcus pneumoniae [18]
  Activity: 91%
Streptococcus pneumoniae [19]
  MIC90: 0.015 mg/L (≈ 0.0404 µM)
Enterococcus faecalis [20]
  Activity: 18.5%
Staphylococcus aureus [21]
  Activity: 6.3%
Staphylococcus aureus [22]
  Activity: 98%
Staphylococcus aureus [23]
  Activity: 2%
Pseudomonas aeruginosa [24]
  Activity: 99.3%
[25]
  Activity: 92.3%
Enterococcus faecalis [26]
  Activity: 2.5%
Proteus mirabilis [27]
  Activity: 100%
Staphylococcus aureus [28]
  Activity: 18.2%
Pseudomonas aeruginosa [29]
  Activity: 95.6%
Streptococcus pneumoniae [30]
  Activity: 19.2%
Pseudomonas aeruginosa [31]
  Activity: 78.8%
Staphylococcus aureus [32]
  Activity: 97.1%
Enterococcus faecium
  Activity: 15.8%
[33]
  MIC90: ≥ 4 mg/L
[34]
  Activity: 93%
